Test results from ChEMBL document CHEMBL3046889, “Structure-activity relationships of phenylcyclohexene and biphenyl antitubulin compounds against plant and mammalian cells” (Bioorg Med Chem Lett, 2001).
Activity calls are given as the source filed them. No cut-off for these calls is given here.

Key:
Nicotiana tabacum [1] = assay: Inhibition of Nicotiana tabacum (tobacco) root growth assessed as inhibition of root elongation; assay type: functional, organism-based
In short: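 In vitro tobacco root growth assay on germinating seeds; root elongation scored, EC50 derived.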

HCT-116 = assay: Antitumor activity against Homo sapiens (human) HCT116 cells; assay type: functional, cell-based
In short: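 Cytotoxicity toward human HCT116 colon cancer cells measured by sulforhodamine B assay in 96-well format.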

Nicotiana tabacum [2] = assay: Mitotic arrest in Nicotiana tabacum (tobacco) root suspension-cultured cells assessed as accumulation of cells in metaphase by cytological staining assay; assay type: functional
In short: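 Suspension-cultured tobacco cells were treated with the compound, and their chromosomes were cytologically stained. The read-out was mitotic index, meaning the fraction of cells in mitosis, with arrest scored as cells accumulating in metaphase.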

Tubulin (Bos taurus) [3] = assay: Inhibition of Bos taurus (bovine) brain tubulin polymerization at 200 uM
Tubulin (Bos taurus) [4] = assay: Displacement of [3H]colchicine from Bos taurus (bovine) brain tubulin by competition assay

SMILES	EC50 (Nicotiana tabacum [1]; Nicotiana tabacum) [µM]	EC50 (HCT-116; Homo sapiens, HCT-116) [µM]	EC50 (HCT-116; hct-116) [µM]	also measured
COc1ccc(-c2ccc(OC)c(OC)c2OC)cc1 [2,3,4,4'-TETRAMETHOXYBIPHENYL]	> 100	1.52		
COc1ccc(-c2ccc(OC)c(OC)c2OC)c(C)c1	> 100	0.78		
COc1ccc(-c2ccccc2C#N)c(OC)c1OC	> 100	13.8		
COc1cc2c(c(OC)c1OC)-c1ccc(OC)c(=O)cc1[C@@H](NC(C)=O)CC2 [COLCHICINE]	356	0.02		Activity (Nicotiana tabacum [2]): Active
COc1ccc([C@H]2CC=CC[C@@H]2C#N)c(OC)c1OC (single isomer, unassigned; enantiomer I)			136	EC50 (Nicotiana tabacum [1]): 0.667 µM
COc1ccc(-c2ccccc2[N+](=O)[O-])c(OC)c1OC	52	19.6		
COc1ccc([C@H]2CC=CC[C@H]2C#N)c(OC)c1OC (single isomer, unassigned)			142	
COc1ccc([C@H]2CC=CC[C@@H]2C#N)c(OC)c1OC (single isomer, unassigned; enantiomer II)			47	EC50 (Nicotiana tabacum [1]): 7.17 µM
COc1ccc([C@@H]2CC=CC[C@H]2[N+](=O)[O-])c(OC)c1OC (racemic) [listing 1 of 2 here]			85	EC50 (Nicotiana tabacum [1]): 0.27 µM
COc1ccc(C2CC=CCC2C#N)c(OC)c1OC (mixture of isomers)	2.29	113		inhibition (Tubulin (Bos taurus) [3]): Active
COc1ccc([C@H]2CC=CC[C@H]2C#N)c(OC)c1OC (single isomer, unassigned; enantiomer II)	> 25		45	
COc1ccc(-c2ccc(OC)c(OC)c2OC)c(C#N)c1	> 100	0.58		
O=[N+]([O-])[C@@H]1CC=CC[C@H]1c1ccccc1 (mixture of isomers)	> 100	174		
COc1ccc(-c2ccc(OC)c(OC)c2OC)c([N+](=O)[O-])c1	> 100	2.65		
COc1ccc([C@@H]2CC=CC[C@H]2[N+](=O)[O-])c(OC)c1OC (single isomer, unassigned)		71		EC50 (Nicotiana tabacum [1]): 1.96 µM
COc1cccc([C@@H]2CC=CC[C@H]2[N+](=O)[O-])c1 (racemic)	3.78	143		
COc1ccc([C@@H]2CC=CC[C@H]2[N+](=O)[O-])c(OC)c1OC (racemic) [listing 2 of 2 here]				inhibition (Tubulin (Bos taurus) [4]): Active; inhibition (Tubulin (Bos taurus) [3]): Active; Activity (Nicotiana tabacum [2]): Active
COc1ccc([C@@H]2CC=CC[C@H]2[N+](=O)[O-])c(OC)c1OC (single isomer, unassigned; enantiomer I)			79	EC50 (Nicotiana tabacum [1]): 0.1 µM
